These results are taken from ChEMBL document CHEMBL4665720, “Bioisosteric substitution of adamantane with bicyclic lipophilic groups improves water solubility of human soluble epoxide hydrolase inhibitors” (Bioorg Med Chem Lett, 2020).

≈ marks a conversion by molar mass, not a printed value.

Series [1] in a line: Solubility of the compound in 0.1 M sodium phosphate buffer at pH 7.4. Format: physicochemical. The essentials:
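Measured in 0.1 M sodium phosphate buffer, pH 7.4, with 1% DMSO present.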

For series [2], the target named is T1, Bifunctional epoxide hydrolase 2 (Homo sapiens, UniProt P34913).
T1 sequence (P34913 whole entry): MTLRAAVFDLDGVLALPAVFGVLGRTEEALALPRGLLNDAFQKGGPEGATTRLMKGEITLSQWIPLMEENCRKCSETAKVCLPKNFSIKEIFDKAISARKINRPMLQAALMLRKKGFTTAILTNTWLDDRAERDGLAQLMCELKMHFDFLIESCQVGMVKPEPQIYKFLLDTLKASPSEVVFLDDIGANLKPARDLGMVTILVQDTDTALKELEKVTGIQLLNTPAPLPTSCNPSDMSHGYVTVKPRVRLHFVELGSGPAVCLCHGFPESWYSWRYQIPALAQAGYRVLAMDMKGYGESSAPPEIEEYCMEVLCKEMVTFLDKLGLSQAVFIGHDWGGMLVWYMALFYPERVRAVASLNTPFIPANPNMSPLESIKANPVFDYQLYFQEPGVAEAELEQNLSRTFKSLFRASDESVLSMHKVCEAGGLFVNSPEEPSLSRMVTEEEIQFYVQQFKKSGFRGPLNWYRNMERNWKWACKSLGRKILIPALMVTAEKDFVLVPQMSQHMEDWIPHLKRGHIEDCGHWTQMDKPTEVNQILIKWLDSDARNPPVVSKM
Nature of the series: Inhibition of human soluble epoxide hydrolase by kinetic fluorescent assay. The essentials: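 Human sEH enzyme, kinetic fluorescence read-out; each value is the mean of three separate experiments.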

The term solubility denotes the concentration that dissolves in the medium under given conditions. A word on the IC50: it is the concentration needed to halve the response being measured. A low value points to higher potency. In series [1] (buffer), `CCOC(=O)CNC(=O)NC1CC2CCC1C2` (stereo not given) registered a solubility of more than 2000 µM. The same molecule displayed an IC50 in series [2] of 1580 nM. For `CC1(C)[C@H]2CC[C@]1(C)C(NC(=O)Nc1ccccc1F)C2` (mixture of isomers), the IC50 in series [2] amounted to 3.7 nM. In series [1] (buffer), `O=C(NCCCCCCCCNC(=O)NCc1ccco1)NCc1ccco1` displayed a solubility of 50 µM (≈ 19.5 µg/mL). Turning to `O=C(Nc1ccccc1F)NC1CC2CCC1C2` (stereo not given), the solubility in series [1] (buffer) came out at 325 µM (≈ 80.7 µg/mL). Further, in series [2], the IC50 came out at 6.8 nM. The molecule `O=C(NCc1ccco1)NCC12CC3CC(CC(C3)C1)C2` registered a solubility in series [1] (buffer) of 300 µM (≈ 86.5 µg/mL). Also, in series [2], the IC50 was determined as 44.8 nM. In series [2], `CC1(C)C2CCC1(C)C(NC(=O)Nc1ccc(OC(F)(F)F)cc1)C2` (stereo not given) returned an IC50 of 2.5 nM.

In turn, `CC1(C)C2CCC1(C)C(NC(=O)Nc1ccccc1F)C2` (stereo not given) registered a solubility in series [1] (buffer) of 225 µM (≈ 65.3 µg/mL). This molecule displayed an IC50 in series [2] of 14.4 nM.

For the molecule `O=C(NCCCCCCNC(=O)NCc1ccco1)NCc1ccco1`, the solubility in series [1] (buffer) amounted to 100 µM (≈ 36.2 µg/mL). Besides, the IC50 in series [2] is 86.3 nM. `O=C(NCCCCCCCCNC(=O)NC1CC2CCC1C2)NC1CC2CCC1C2` (stereo not given): the IC50 in series [2] is 0.4 nM. With `CC1(C)C2CCC1(C)C(NC(=O)NCCCCCCCCNC(=O)NC1CC3CCC1(C)C3(C)C)C2` (stereo not given), in series [1] (buffer), the solubility was 10 µM (≈ 5.03 µg/mL). The same molecule displayed an IC50 in series [2] of 0.4 nM. In the case of `O=C(NCCCCNC(=O)NC1CC2CCC1C2)NC1CC2CCC1C2` (stereo not given), the solubility in series [1] (buffer) amounted to 75 µM (≈ 27.2 µg/mL). The molecule further had an IC50 in series [2] of 11.8 nM. Molecule `O=C(NCCCCCCCCCCNC(=O)NC1CC2C=CC1C2)NC1CC2C=CC1C2` (stereo not given) showed an IC50 in series [2] of 0.4 nM.

On to `O=C(NC1CC2C=CC1C2)NC1C2CC3CC(C2)CC1C3` (stereo not given), for which the midpoint of inhibition in series [2], the IC50, lay at 0.9 nM.

In series [1] (buffer), `CCCCCCCCNC(=O)NC1CC2CCC1(C)C2(C)C` (stereo not given) came in with a solubility of 125 µM (≈ 38.6 µg/mL). The molecule further registered an IC50 in series [2] of 6.5 nM. In turn, `CC1(C)[C@@H]2CC[C@@]1(C)C(NC(=O)Nc1ccccc1F)C2` (mixture of isomers) registered a solubility in series [1] (buffer) of 225 µM. This molecule yielded an IC50 in series [2] of 50.6 nM. The corresponding values for `CC12CCC(NC(=O)N[C@H]3CC[C@H](Oc4ccc(C(=O)O)cc4)CC3)(OC1=O)C2(C)C` (stereo not given in full) are 300 µM (≈ 129 µg/mL) and 35.3 nM.

On to `O=C(NCCCCNC(=O)NCc1ccco1)NCc1ccco1`, for which, in series [1] (buffer), the solubility is 225 µM (≈ 75.2 µg/mL). The molecule also registered an IC50 in series [2] of 1800 nM. The corresponding values for `CCOC(=O)CNC(=O)NC1CC2CCC1(C)C2(C)C` (stereo not given) are more than 2000 µM and 2170 nM. The corresponding values for `O=C(NCc1ccco1)Nc1ccccc1F` are 425 µM (≈ 99.5 µg/mL) and 635 nM. The corresponding values for `CC1(C)C2CCC1(C)C(NC(=O)NCCCCNC(=O)NC1CC3CCC1(C)C3(C)C)C2` (stereo not given) are 10 µM (≈ 4.47 µg/mL) and 2.3 nM. For the molecule `O=C(Nc1ccc(OC(F)(F)F)cc1)NC1CC2CCC1C2` (stereo not given), the IC50 in series [2] was determined as 0.4 nM.

Consider `O=C(NC1CC2C=CC1C2)N[C@H]1CC[C@H](Oc2ccc(C(=O)O)cc2)CC1` (stereo not given in full), for which the solubility in series [1] (buffer) worked out at 350 µM (≈ 130 µg/mL). In series [2], this molecule displayed an IC50 of 1.5 nM. `O=C(Nc1ccc(OC(F)(F)F)cc1)N[C@H]1CC[C@H](Oc2ccc(C(=O)O)cc2)CC1`: in series [1] (sodium phosphate buffer, read-out: solubility), the solubility turned out to be 5 µM (≈ 2.19 µg/mL).

In series [2], `O=C(NCC12CC3CC(CC(C3)C1)C2)NC1CC2C=CC1C2` (stereo not given) came in with an IC50 of 0.7 nM. In series [2], `O=C(NCCCCNC(=O)NC1CC2C=CC1C2)NC1CC2C=CC1C2` (stereo not given) gave an IC50 of 21 nM.
